This is a sample that favours compounds with a hit; in the whole collection about 4.4% have one here.
HSF1 activator = increases HSF-1 driven luciferase reporter signal; activation, % at 9 µM; actives 1.7% (n = 300,000); NIH3T3-HGL HSF-1 luciferase reporter, MG132, 8 h; 100% = twice DMSO control signal;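 active = mean replicate activation of at least 50% with a set share of replicates each reaching 50%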;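 note: 0% = median of the neutral control wells and 100% = twice that signal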
T cruzi inh = blocks replication of Trypanosoma cruzi; T. cruzi beta-gal in NIH3T3, luminescence, 90 h; inhibition, % (no concentration beside the values); actives 1.4% (n = 300,000); AID 1885;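 active = mean inhibition across valid replicates above about 55%, limit read from the data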;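 note: signal also drops with host cell toxicity which is not excluded here; 0% = plate median of DMSO wells and 100% = zero luminescence signal; higher percent means less beta-gal luminescence so fewer parasites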
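assay system = mouse NIH/3T3 fibroblasts infected with β-gal-expressing T. cruzi Tulahuen C4 | input = 5,000 NIH/3T3 host cells per well | buffer or medium = DMEM plus 2% FBS | timing = 3 h host attachment, then at least 90 h co-culture | measured by = GalScreen luminescence, 60 min | evaluation = luminescence reflecting intracellular parasite burden, expressed as percent inhibition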
HIF act = HIF pathway transcriptional activation; actives 0.32% (n = 300,000); AID 1910; U2OS HRE-luciferase reporter, luminescence; normalized: DMSO 0%, desferrioxamine 100%; activation, % at 7.5 µM (by protocol);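 active = mean activation of at least 10% of the iron chelator positive control signal, with at least half of replicates also reaching 10%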
HSF1 inh = HSF1 inhibition; activity change, negative = inhibition, % at 7.5 µM (by protocol); actives 0.77% (n = 300,000); NIH3T3-HGL HSE-luciferase, MG132-induced, luminescence 8 h; stronger effect = lower value;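 active = more than half of replicate wells show activity change below -50%, luminescence cut by over half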;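 note: luciferase reports HSF-1 transcriptional activity via heat shock element; 0% = median of DMSO wells and -100% = zero luminescence signal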
Calb FLC = C. albicans growth modulation with fluconazole. AID 1979. C. albicans CaCi-2 + fluconazole, Alamar Blue growth, 48 h. growth inhibition, % (concentration not given with the values). actives 0.57% (n = 300,000);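 active = growth inhibition above about 58% in most replicates, limit read from the data, passing the limit was not always enough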;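 note: all wells also contain fluconazole at 8 µg/ml as a sub-toxic cotreatment; 0% = median of DMSO wells and 100% = median of geldanamycin control wells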
Numbers without * were called inactive.

For CN1CCN(C(=O)c2ccccc2Nc2ccc(SC(F)F)cc2)CC1 the results were HSF1 activator 8, T cruzi inh -6, HIF act -1, HSF1 inh -4 and Calb FLC -6.
For CN(/N=C/c1ccc([N+](=O)[O-])o1)c1ccccc1 the results were HSF1 activator 31, T cruzi inh 60*, HIF act 1, HSF1 inh 31 and Calb FLC 7.
Screening Nc1ccc(C(=O)Nc2ccc3nc(-c4ccncc4)[nH]c3c2)cc1 returned HSF1 activator 9, T cruzi inh -10, HIF act 256*, HSF1 inh 0 and Calb FLC -13.
Cc1c(-c2nc(N)nc(Nc3ccc(F)cc3)n2)oc2ccccc12 was read as HSF1 activator 44, T cruzi inh 62*, HIF act 3, HSF1 inh 23 and Calb FLC 1.
`O=C(NC(=S)Nc1cc(-c2nc3ccccc3[nH]2)ccc1Cl)c1ccc2c(c1)OCO2` gave HSF1 activator -15, T cruzi inh 42, HIF act 0, HSF1 inh -23 and Calb FLC 2.
N#Cc1ncc(Cc2ccccc2)nc1C#N was read as HSF1 activator 97*, T cruzi inh 24, HIF act 1, HSF1 inh 97 and Calb FLC -3.
Screening ClC1CCCCC1n1nnc2ccccc21 (stereo not drawn) returned HSF1 activator -7, T cruzi inh -9, HIF act 0, HSF1 inh 2 and Calb FLC -32.
For c1ccn2c(SCc3ccc4c(c3)OCO4)nnc2c1 the results were HSF1 activator -73, T cruzi inh -13, HIF act 1, HSF1 inh -65* and Calb FLC 2.
Screening CCc1nnc(NC(=O)c2ccc(COc3ccc(C)cc3)o2)s1 returned HSF1 activator -11, T cruzi inh -3, HIF act -1, HSF1 inh 3 and Calb FLC -3.
`CCC(C)[C@H](NC(=O)N1CCn2c1nc1ccccc12)C(=O)NCc1ccccc1` (stereo partly drawn) gave HSF1 activator 3, T cruzi inh 17, HIF act 0, HSF1 inh 5 and Calb FLC 1.
`CCn1nc(C)cc1-c1nnc(SCC(=O)Nc2ccccc2)n1CCCOC` gave HSF1 activator 0, T cruzi inh 7, HIF act 0, HSF1 inh -3 and Calb FLC 3.
`CN1/C(=C\C=C2/SC(=S)NC2=O)C(C)(C)c2ccccc21` gave HSF1 activator -28, T cruzi inh 75*, HIF act 0, HSF1 inh -4 and Calb FLC 1.
For O=C(N/N=C/c1ccc(O)cc1O)c1ccncc1 the results were HSF1 activator 3, T cruzi inh -1, HIF act 0, HSF1 inh 2 and Calb FLC -4.
Screening O=C(Nc1ccc2nsnc2c1)N1CCCCCC1 returned HSF1 activator 26, T cruzi inh -5, HIF act -28, HSF1 inh 17 and Calb FLC 3.
`CCN1C(=S)N[C@@H](c2cccs2)C(C(=O)OC)=C1C` gave HSF1 activator 16, T cruzi inh -19, HIF act 0, HSF1 inh -2 and Calb FLC 0.
For Cc1ccccc1/[N+]([O-])=C/c1cccs1 the results were HSF1 activator 95*, T cruzi inh -2, HIF act 0, HSF1 inh 50 and Calb FLC -11.
For COc1cccc(CC2(CO)CCCN(Cc3ccc(CO)o3)C2)c1 (stereo not drawn) the results were HSF1 activator -6, T cruzi inh -18, HIF act 0, HSF1 inh 1 and Calb FLC -10.
Screening Cc1nnn(C23C[C@@H]4C[C@@H](CC(C(=O)N5CCN(c6ccccc6)CC5)(C4)C2)C3)n1 returned HSF1 activator -5, T cruzi inh 14, HIF act -1, HSF1 inh 3 and Calb FLC -11.
For CCOc1ccc(-n2cc(C(=O)NC(C)C)c3cc(OC)c(OC)cc3c2=O)cc1 the results were HSF1 activator -6, T cruzi inh 1, HIF act -2, HSF1 inh -9 and Calb FLC -16.
`COc1ccc(OC)c(C(=O)CSc2nnc(Cc3cccs3)n2C)c1` gave HSF1 activator -6, T cruzi inh 14, HIF act 0, HSF1 inh 3 and Calb FLC -2.

Screening data: PubChem, Broad Institute
